High-throughput results from PubChem.
Only some compounds are listed: those with a hit (about 2.5% of all), similar ones and a draw of the others.
NR1D1 modulator = modulates human Rev-erb alpha binding to DNA. P20393. Rev-erbα–FITC-DNA binding, fluorescence polarization, 90 min. activity, % at 10 µM. 370,000 tested, 0.79% active. AID 1259318;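 active = activity above about 14%, limit read from the data; passing the limit was not always enough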;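 note: 0% = DMSO wells with 35 nM protein and 100% = DMSO wells with 750 nM protein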
Target sequence (P20393 whole entry, looked up): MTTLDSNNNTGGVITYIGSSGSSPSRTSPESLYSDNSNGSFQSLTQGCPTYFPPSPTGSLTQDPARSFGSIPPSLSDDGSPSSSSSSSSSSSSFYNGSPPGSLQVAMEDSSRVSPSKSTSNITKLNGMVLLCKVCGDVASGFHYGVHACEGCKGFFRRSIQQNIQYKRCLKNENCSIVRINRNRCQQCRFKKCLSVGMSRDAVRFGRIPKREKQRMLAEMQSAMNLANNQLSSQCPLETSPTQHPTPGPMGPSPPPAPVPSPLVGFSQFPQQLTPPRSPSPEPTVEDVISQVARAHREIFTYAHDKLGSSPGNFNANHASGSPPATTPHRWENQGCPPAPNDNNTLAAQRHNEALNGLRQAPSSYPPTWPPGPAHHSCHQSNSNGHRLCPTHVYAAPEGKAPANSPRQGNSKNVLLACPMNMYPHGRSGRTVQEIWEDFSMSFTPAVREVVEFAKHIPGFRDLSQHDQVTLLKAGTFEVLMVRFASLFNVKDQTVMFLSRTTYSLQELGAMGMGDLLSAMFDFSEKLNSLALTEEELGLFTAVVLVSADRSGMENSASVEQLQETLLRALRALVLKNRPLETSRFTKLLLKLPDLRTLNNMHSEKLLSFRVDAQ
NTR1 agonist = NTR1 (human) agonism | activation, % at 20 µM | AID 493036 | NTR1-U2OS beta-arrestin-GFP spot imaging, agonist mode | P30989 | 330,000 tested, 0.17% active;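 active = activation at or above 40% of the spot to cytoplasm intensity ratio, with at least 20 cells analyzed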;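 note: 0% = DMSO without peptide and 100% = 100 nM NTR1 peptide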
MC4R ag barr = agonists of human melanocortin 4 receptor (MC4R) beta-arrestin | activation, % at 8.9 µM | U2OS MC4R beta-arrestin complementation, luminescence; percent of melanotan II response, DMSO zero | 360,000 tested, 0.98% active | AID 540308 | P32245;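 active = activation above a per-plate cutoff, the mean activation of sample wells on that plate plus 3 SD, cut at about 8% in these data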
MC4R antagonist = antagonists of human melanocortin 4 receptor (MC4R); inhibition, % at 6.5 µM; MC4R-expressing cells, MTII-stimulated cAMP, LANCE TR-FRET; 360,000 tested, 0.48% active; AID 540295;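 active = inhibition above its plate's cutoff, the mean of tested wells on that plate plus 3 SD, cut at about 29% in these data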;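 note: 0% = Melanotan II alone and 100% = Melanotan II plus saturating MCL0020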
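Test system: U2OS cells stably expressing human melanocortin 4 receptor (MC4R); also added: Melanotan II challenge; compound: 6.5 µM single dose; timing: 30-min compound preincubation, 1-h Melanotan II challenge, 1-h detection, room temperature; signal: Eu-cAMP/anti-cAMP TR-FRET, emission 671 nm; repeats: one well per compound, no replicates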
PG9 binder = PG9 antibody binding by small molecule; TR-FRET gp120-PG9 antibody binding; inhibition, % at 6.7 µM; 360,000 tested, 0.43% active; AID 624416; in the data active = inhibition above about 8.5%
PG9 binder conf = PG9 antibody binding, confirmed | shares compounds with PG9 binder | TR-FRET PG9 antibody binding, biochemical | inhibition, % at 6.7 µM | 1,500 tested, 90% active | AID 651571; in the data active = inhibition above about 9%
PGV04 counter = PGV04 control antibody binding, counter-screen. shares compounds with PG9 binder. TR-FRET PGV04 antibody-gp120 binding, biochemical. inhibition, % at 6.7 µM. 1,500 tested, 95% active. AID 651604; in the data active = inhibition above about 9.5%
PG9 binder DR = PG9 antibody binding, dose response; 95 tested, under 10 active; IC50, µM; shares compounds with PG9 binder; AID 651848; TR-FRET PG9 antibody-gp120 binding inhibition; in the data active = IC50 below about 10 µM
PGV04 binding DR = PGV04 binding, dose response counter-screen; shares compounds with PG9 binder; TR-FRET binding to control antibody PGV04; IC50, µM; 95 tested, 20% active; AID 651937
PG126 binding DR = PG126 binding, dose response counter-screen. shares compounds with PG9 binder. TR-FRET binding to antibody PG126, counterscreen. IC50, µM. 95 tested, 20% active
Starred values were filed as active, the others as inactive; i = inactive; x = no result shown. Cut-off read from the data, not from the text of the source, unless noted: active = IC50 below about 9 µM; inactive = the rest.

SMILES	NR1D1 modulator	NTR1 agonist	MC4R ag barr	MC4R antagonist	PG9 binder	PG9 binder conf	PGV04 counter	others
N#C/C(=C\Nc1ccc2cn[nH]c2c1)c1nc(-c2ccc(Cl)cc2)cs1	-11	4	-2	17	-1	x	x
O=C1Nc2ccccc2Nc2ccc([N+](=O)[O-])cc21	-6	0	-2	22	-3	x	x
O=c1c2cc3cc(Cl)ccc3nc2ncn1CCc1c[nH]c2ccccc12	6	x	x	x	x	x	x
COc1ccccc1NC(=O)CSc1nnc(-c2ccc(C)cc2)o1	-3	-3	-1	5	-1	x	x
CN(c1ccc(F)cc1)S(=O)(=O)c1ccc2[nH]cc(C(=O)O)c(=O)c2c1	-5	0	-1	-5	9.6*	16*	19*
Cc1cccc(S(=O)(=O)Nc2cccc3c2C(=O)c2ccccc2-3)c1	4	0	-2	2	11*	15*	17*
CCn1c(SCc2nc(-c3ccccc3)no2)nnc1-c1cccs1	5	1	0	-3	2	x	x
CCn1c(SCc2nc(-c3ccccc3)no2)nnc1-c1ccco1	2	3	-2	2	15*	49*	61*
CCOc1ccc(-n2c(SCC(=O)NCc3ccco3)nc3ccccc3c2=O)cc1	-1	2	-2	16	17*	45*	53*
COCCN(CCOC)C(=O)c1c[nH]c2ccc(S(=O)(=O)N(C)c3ccc(F)cc3)cc2c1=O	5	-1	0	8	9.6*	11*	12*
CN(C)S(=O)(=O)c1ccc(N2CCCC2)c(C(=O)NCc2cccc(C(F)(F)F)c2)c1	7	-1	3	2	12*	17*	25*
O=C1C(=O)N(Cc2ccncc2)C(c2ccccc2F)/C1=C(\O)c1ccc2c(c1)OCCO2 (stereo not drawn)	1	0	-1	3	16*	32*	31*	PG9 binder DR=i;PGV04 binding DR=5.3*;PG126 binding DR=7.8*
N#Cc1c(-c2ccco2)nc(SCc2ccc(F)cc2)[nH]c1=O	-4	-1	0	25	33*	33*	37*
COc1ccc(CN2C(C(=O)NC3CCCC3)CSCCS2(=O)=O)cc1 (stereo not drawn)	-1	x	x	x	x	x	x
COC(=O)c1sc(S(=O)(=O)Nc2c(C)nn(C)c2C)c(C(=O)OC)c1C	3	-1	-3	11	1	x	x
CCCCN1CCN(C(=O)c2cn(C(C)c3ccccc3)nn2)CC1 (stereo not drawn)	-1	x	x	x	x	x	x
CCCCCCC[C@H](N)[C@H](O)C(=O)N(C)[C@@H](CCS(C)=O)C(=O)N[C@@H](Cc1ccc(O)cc1)C(=O)O (stereo partly drawn)	3	x	x	x	x	x	x
COC(=O)c1sc(NC(=S)NNC(=O)c2c(Br)c(C)nn2C)c(C(=O)OC)c1C	2	5	-1	2	19*	7	10.0*
COc1ccc(NC(=O)CNC(=O)c2sc3ccccc3c2Cl)c(OC)c1	-4	-1	2	1	0	x	x
COCCNC(=O)CSc1cc(-c2ccccc2)c2ccc(OC)cc2n1	3	7	0	13	16*	21*	26*
Cc1ccc(/C=C(\C#N)C(=O)Nc2c(C)cccc2C)s1	0	2	-1	12	-1	x	x
N#Cc1ccc(Cl)cc1NC(=O)COC(=O)c1ccc2c(c1)OCCO2	2	0	1	0	50*	40*	69*
O=C(Nc1cccnc1)c1cc(-c2ccc3c(c2)OCO3)on1	3	0	0	7	12*	10*	22*
COc1ccc(OC)c(CN(CC(F)(F)F)S(=O)(=O)c2ccccc2Br)c1	4	x	x	x	-1	x	x
COc1ccc(CNc2ncnc3cc(Cl)ccc23)cc1OC	-5	x	0	1	-1	x	x
SMILES	NR1D1 modulator	NTR1 agonist	MC4R ag barr	MC4R antagonist	PG9 binder	PG9 binder conf	PGV04 counter	others
CC(C)NC(=O)C1CCN(c2cncnc2)CC1	-6	x	x	x	x	x	x
COc1ccc(C)cc1NC(=O)CSc1nnc(-c2ccc(Br)cc2)o1	9	6	4	1	11*	19*	26*
O=C(CCc1ccccc1)Nc1nc2ccc(S(=O)(=O)N3CCOCC3)cc2s1	10	0	1	0	12*	22*	31*
O=C(COC(=O)c1ccc2c(c1)OCO2)NCc1ccc(Cl)cc1	3	-5	-3	-1	12*	6	19*
COc1cccc(C2/C(=C(\O)c3ccc4c(c3)OCCO4)C(=O)C(=O)N2Cc2cccnc2)c1 (stereo not drawn)	-3	0	2	16	23*	30*	35*
COc1ccc2c(-c3ccccc3)cc(SCC(=O)NC3CCS(=O)(=O)C3)nc2c1 (stereo not drawn)	8	0	-1	7	22*	16*	19*
CC(=O)N1CCc2cc(S(=O)(=O)NC3CCN(C(=O)OCc4ccccc4)CC3)ccc21	4	x	x	x	x	x	x
Cc1nn(CC(=O)Nc2ccc(Cl)cc2Cl)c(=O)c2ccccc12	10	-1	0	-7	9.1*	25*	40*
Cc1cccc(-c2n[nH]c(=S)n2/N=C/c2cccs2)c1	1	1	0	25	-1	x	x
O=C1C(=O)N(Cc2cccnc2)C(c2cccc(F)c2)/C1=C(/O)c1ccc2c(c1)OCO2 (stereo not drawn)	0	0	-3	7	21*	44*	52*
Cc1ccccc1C(=O)NC1CCCCN(Cc2cccc(F)c2)C1=O (stereo not drawn)	-2	x	x	x	x	x	x
CCOc1ccc(Nc2nc3ccccc3c(=O)s2)cc1	19	0	0	-1	17*	18*	20*
O=C(CNC(=O)c1sc2ccccc2c1Cl)NCc1ccc(F)cc1	10	1	5	5	12*	8	21*
